Two compounds from ChEMBL document CHEMBL4033788, “Novel Ligustrazine-Based Analogs of Piperlongumine Potently Suppress Proliferation and Metastasis of Colorectal Cancer Cells in Vitro and in Vivo” (J Med Chem, 2018) can be followed below.

Calls of active or inactive are those of the source. The calls are words filed in the database; no cut-off is given here.

Data set [1] addresses Glycogen synthase kinase-3 beta (Homo sapiens) (UniProt P49841). In words: Inhibition of TGF-beta1-induced GSK-3beta phosphorylation in human HCT116 cells after 48 hrs by Western blot analysis. It is filed as cell-based. In a few lines: (§1)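 HCT-116 cells treated with or without TGF-β1 (10 ng/mL) for 48 h, with or without test agent. Lysates (20 μg/lane) run on 7.5% SDS-PAGE and transferred to PVDF. Probed for p-Akt (Ser473), Akt, p-GSK-3β (S9), GSK-3β, E-cadherin, MMP-9 and β-actin, detected by ECL. Densitometry relative to β-actin or total protein. Three independent experiments.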

The next data set has as its system Mus musculus. In words: Cardiotoxicity in BALB/c nude mouse xenografted with human HCT116 cells at 2.5 to 5 mg/kg, ip administered for 21 consecutive days. It is filed as toxicity, organism-based. To be noted: in vivo. The method, boiled down: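 Male BALB/c nude mice (3−5 weeks) inoculated sc with 1 × 10^7 HCT-116 cells; at tumour volume about 75 mm3 randomized (n = 8 per group) and dosed ip daily at 2.5 or 5 mg/kg for 21 consecutive days. Body weights monitored; liver, kidney, lung and heart inspected for size and morphology at sacrifice.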

In data set [2] the test system is HCT-116. In words: Antimetastatic activity against human HCT116 cells xenografted in BALB/c nude mouse model assessed as reduction in lung metastatic tumor at 2 to 4 mg/kg, ip administered thrice a week for 6 consecutive weeks by H and E staining-based assay. It is filed as functional, organism-based. The method, boiled down:
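BALB/c nude mice received HCT-116 cells into the tail vein, then were randomized and dosed intraperitoneally (1, 2 or 4 mg/kg) three times weekly. Body weight recorded weekly. Lungs sectioned (4 μm), H&E stained, and nodule number and area scored blinded in three sections per mouse. Nodule counts n = 4–6 per group.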

The subject of data set [3] is HCT-116. In words: Inhibition of TGF-beta1-induced increase in expression levels of snail protein in human HCT116 cells after 48 hrs by Western blot analysis. It is filed as functional, cell-based. The method, boiled down: (§2)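 HCT-116 cells (1 × 10^6/well, plated overnight) were exposed to TGF-β1 (10 ng/mL) for 48 h, with or without test compound; vehicle was 0.1% DMSO. Lysates (20 μg/lane) were run on 7.5% SDS-PAGE and blotted to PVDF, with primary antibody overnight at 4 °C and HRP/ECL detection. Band densities were normalised to β-actin across three independent experiments.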

Data set [4] is described as follows: Thiol reactivity in DMSO assessed as addition reaction at C8 position at 5 mg up to 8 hrs in presence of 3.0 equiv methyl thioglycolate by 1H NMR analysis.
A short description of data set [5]: Acute toxicity in ICR mouse assessed as survival rate at 300 mg/kg, ip administered for 14 days relative to control. It is filed as organism-based. To be noted: in vivo.
Data set [6] has as its target RAC-alpha serine/threonine-protein kinase (Homo sapiens) (UniProt P31749). In words: Inhibition of TGF-beta1-induced AKT phosphorylation in human HCT116 cells after 48 hrs by Western blot analysis. It is filed as cell-based. The method, boiled down: as §1
The subject of data set [7] is HCT-116. In words: Antitumor activity against human HCT116 cells xenografted in BALB/c nude mouse assessed as reduction in tumor volume at 2.5 to 5 mg/kg, ip administered daily for 21 consecutive days. It is filed as functional, organism-based. The method, boiled down: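 Male BALB/c nude mice, 3–5 weeks old, inoculated subcutaneously with 1 × 10^7 HCT-116 cells. At about 75 mm³ tumor volume, randomized (n = 8/group) and dosed intraperitoneally daily. Volume by caliper as d² × D/2. At the end, tumors excised and weighed; inhibition = (Wcontrol − Wtreated)/Wcontrol × 100%.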

The subject of data set [8] is HCT-116. In words: Inhibition of TGF-beta1-induced increase in expression levels of twist protein in human HCT116 cells after 48 hrs by Western blot analysis. It is filed as functional, cell-based. In a few lines:
as §2

The test system of data set [9] is HCT-116. In words: Antiproliferative activity against human HCT116 cells at […] pretreated with GSH for 1 hr measured after 72 hrs by MTT assay relative to control. It is filed as functional.
Data set [10] in a line: Stability of compound in intestinal fluid at pH 6.8 at 1 uM after 4 hrs by LC-MS/MS analysis.
Data set [11] has as its system HCT-116. In words: Induction of ROS accumulation in human HCT116 cells at 1 to 10 uM up to 3 hrs by DCFH-DA staining-based fluorescence spectrometric analysis. It is filed as functional, cell-based. The method, boiled down:
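HCT-116 and CCD-841 cells treated in triplicate at 1, 5 and 10 μM for 1, 2 and 3 h. Intracellular ROS stained with DCFH-DA and fluorescence read on a microplate reader. Values expressed relative to DMSO control, from three separate experiments.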

A short description of data set [12]: Acute toxicity in ICR mouse assessed as survival rate at 100 mg/kg, ip administered for 14 days relative to control. To be noted: in vivo. It is filed as organism-based.
Data set [13] is described as follows: Acute toxicity in ICR mouse assessed as survival rate at 400 mg/kg, ip administered for 14 days relative to control. It is filed as organism-based. To be noted: in vivo.
The test system of data set [14] is HCT-116. In words: Inhibition of TGF-beta1-induced increase in expression levels of snail protein in human HCT116 cells at 50 nM after 48 hrs by Western blot analysis. It is filed as functional, cell-based. The method, boiled down:
as §2

Sequence of RAC-alpha serine/threonine-protein kinase (Homo sapiens) (P31749 whole entry): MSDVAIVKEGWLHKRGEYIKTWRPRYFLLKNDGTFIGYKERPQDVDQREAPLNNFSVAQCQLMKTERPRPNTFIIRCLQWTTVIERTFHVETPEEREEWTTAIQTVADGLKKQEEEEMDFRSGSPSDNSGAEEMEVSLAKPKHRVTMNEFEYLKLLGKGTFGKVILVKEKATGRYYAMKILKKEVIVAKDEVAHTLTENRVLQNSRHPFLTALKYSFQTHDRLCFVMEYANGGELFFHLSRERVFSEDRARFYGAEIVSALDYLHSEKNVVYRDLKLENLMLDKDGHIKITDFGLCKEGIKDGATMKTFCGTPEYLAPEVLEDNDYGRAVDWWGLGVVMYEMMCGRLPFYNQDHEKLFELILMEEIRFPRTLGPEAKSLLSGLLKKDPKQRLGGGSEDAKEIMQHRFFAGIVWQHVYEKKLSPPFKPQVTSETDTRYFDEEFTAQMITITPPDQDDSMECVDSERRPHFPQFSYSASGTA
Sequence of Glycogen synthase kinase-3 beta (Homo sapiens) (P49841 whole entry, looked up): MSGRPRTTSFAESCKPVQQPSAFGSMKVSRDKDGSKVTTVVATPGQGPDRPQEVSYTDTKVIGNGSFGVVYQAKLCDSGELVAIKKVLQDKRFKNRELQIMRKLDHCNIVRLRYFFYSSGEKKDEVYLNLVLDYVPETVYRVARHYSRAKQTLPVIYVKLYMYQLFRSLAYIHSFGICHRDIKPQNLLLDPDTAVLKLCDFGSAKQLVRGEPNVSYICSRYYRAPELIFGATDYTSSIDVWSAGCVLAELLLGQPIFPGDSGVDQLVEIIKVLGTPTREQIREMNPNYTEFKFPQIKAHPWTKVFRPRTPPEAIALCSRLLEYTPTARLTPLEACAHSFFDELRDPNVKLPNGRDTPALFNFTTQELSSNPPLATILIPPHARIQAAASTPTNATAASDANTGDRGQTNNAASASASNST

As to `Cc1nc(C)c(/C=C/C(=O)N2CCC=C(Cl)C2=O)nc1C`, the inhibition entry (in [1]; with HCT-116 [3]; in data set [6]; with HCT-116 [8]) was “Dose-dependent effect” in each case. Besides, the Activity entry in the data set on Mus musculus was “Non-Toxic”. Besides, the outcome in the data set with HCT-116 [2], with HCT-116 [7] and in the data set with HCT-116 [11] was Active. The Drug metabolism entry in [4] is given as “Metabolite not detected”. Besides, the survival at 336 h in data set [5] is 10%; in data set [12], 80%; in data set [13], 0%. In addition, the inhibition at […] in the data set with HCT-116 [9] amounted to 36.1%. In data set [10], the Stability entry is reported as “Stable”.
Regarding `COc1cc(/C=C/C(=O)N2CCC=CC2=O)cc(OC)c1OC` [PIPLARTINE], in the data set with HCT-116 [14], the inhibition entry is “Active”.
